Tested on: Fibroblast
Experiment: Multiplex assay against human fibroblast
Format: toxicity, cell-based
Outline: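 Cells were classed with CellPathfinder machine-learning gating, first as Hoechst high-intensity objects or normal cells, then (normal cells) as healthy, pyknosed or fragmented nuclei, and finally (pyknosed cells) as mitotic or apoptotic. Staining of live cells at seeding used Hoechst33342, BioTracker Green Microtubule Cytoskeleton Dye, MitoTracker Red and Annexin V Alexa Fluor 680, with imaging on a CQ1 microscope at 37°C and 5% CO2 after compound addition. Tubulin, mitochondrial-mass and membrane-permeability phenotypes are per cents of healthy-nucleus cells.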

[1] = 12 h, 1 µM, compound concentration 1 uM, replicate 1
[2] = 12 h, 1 µM, compound concentration 1 uM, replicate 2
[3] = 12 h, 10 µM, compound concentration 10 uM, replicate 1
[4] = 12 h, 10 µM, compound concentration 10 uM, replicate 2
[5] = 24 h, 1 µM, compound concentration 1 uM, replicate 1
[6] = 24 h, 1 µM, compound concentration 1 uM, replicate 2
[7] = 24 h, 10 µM, compound concentration 10 uM, replicate 1
[8] = 24 h, 10 µM, compound concentration 10 uM, replicate 2
[9] = 48 h, 1 µM, compound concentration 1 uM, replicate 1
[10] = 48 h, 1 µM, compound concentration 1 uM, replicate 2
[11] = 48 h, 10 µM, compound concentration 10 uM, replicate 1
[12] = 48 h, 10 µM, compound concentration 10 uM, replicate 2

## COCCCN1CCC(NC(=O)c2cc(Cl)c(N)c3c2OCC3)CC1 [PRUCALOPRIDE]
[1]
  Population Apoptotic (%): 33%
  Population Fragmented Nuclei (%): 20%
  Population Healthy Nuclei (%): 62%
  Population Hoechst High Intensity Objects (%): 3%
  Population Membrane Permeable-Phenotype (%): 0%
  Population Mitochondria Different-Phenotype (%): 3%
  Population Mitotic Cells (%): 66%
  Population Normal (%): 96%
  Population Pyknosed Nuclei (%): 16%
  Population Tubulin-Different-Phenotype (%): 30%
  Total Cell Count: 132
[2]
  Population Apoptotic (%): 48%
  Population Fragmented Nuclei (%): 31%
  Population Healthy Nuclei (%): 48%
  Population Hoechst High Intensity Objects (%): 4%
  Population Membrane Permeable-Phenotype (%): 5%
  Population Mitochondria Different-Phenotype (%): 8%
  Population Mitotic Cells (%): 52%
  Population Normal (%): 95%
  Population Pyknosed Nuclei (%): 20%
  Population Tubulin-Different-Phenotype (%): 51%
  Total Cell Count: 130
[3]
  Population Apoptotic (%): 30%
  Population Fragmented Nuclei (%): 12%
  Population Healthy Nuclei (%): 66%
  Population Hoechst High Intensity Objects (%): 0%
  Population Membrane Permeable-Phenotype (%): 1%
  Population Mitochondria Different-Phenotype (%): 7%
  Population Mitotic Cells (%): 70%
  Population Normal (%): 99%
  Population Pyknosed Nuclei (%): 20%
  Population Tubulin-Different-Phenotype (%): 31%
  Total Cell Count: 144
[4]
  Population Apoptotic (%): 35%
  Population Fragmented Nuclei (%): 28%
  Population Healthy Nuclei (%): 46%
  Population Hoechst High Intensity Objects (%): 11%
  Population Membrane Permeable-Phenotype (%): 7%
  Population Mitochondria Different-Phenotype (%): 3%
  Population Mitotic Cells (%): 64%
  Population Normal (%): 88%
  Population Pyknosed Nuclei (%): 25%
  Population Tubulin-Different-Phenotype (%): 55%
  Total Cell Count: 153
[5]
  Population Apoptotic (%): 48%
  Population Fragmented Nuclei (%): 20%
  Population Healthy Nuclei (%): 57%
  Population Hoechst High Intensity Objects (%): 2%
  Population Membrane Permeable-Phenotype (%): 0%
  Population Mitochondria Different-Phenotype (%): 3%
  Population Mitotic Cells (%): 51%
  Population Normal (%): 97%
  Population Pyknosed Nuclei (%): 21%
  Population Tubulin-Different-Phenotype (%): 25%
  Total Cell Count: 136
[6]
  Population Apoptotic (%): 72%
  Population Fragmented Nuclei (%): 36%
  Population Healthy Nuclei (%): 49%
  Population Hoechst High Intensity Objects (%): 7%
  Population Membrane Permeable-Phenotype (%): 7%
  Population Mitochondria Different-Phenotype (%): 4%
  Population Mitotic Cells (%): 27%
  Population Normal (%): 92%
  Population Pyknosed Nuclei (%): 14%
  Population Tubulin-Different-Phenotype (%): 50%
  Total Cell Count: 138
[7]
  Population Apoptotic (%): 63%
  Population Fragmented Nuclei (%): 10%
  Population Healthy Nuclei (%): 74%
  Population Hoechst High Intensity Objects (%): 6%
  Population Membrane Permeable-Phenotype (%): 1%
  Population Mitochondria Different-Phenotype (%): 6%
  Population Mitotic Cells (%): 36%
  Population Normal (%): 93%
  Population Pyknosed Nuclei (%): 15%
  Population Tubulin-Different-Phenotype (%): 30%
  Total Cell Count: 128
[8]
  Population Apoptotic (%): 30%
  Population Fragmented Nuclei (%): 24%
  Population Healthy Nuclei (%): 57%
  Population Hoechst High Intensity Objects (%): 5%
  Population Membrane Permeable-Phenotype (%): 11%
  Population Mitochondria Different-Phenotype (%): 3%
  Population Mitotic Cells (%): 69%
  Population Normal (%): 94%
  Population Pyknosed Nuclei (%): 18%
  Population Tubulin-Different-Phenotype (%): 56%
  Total Cell Count: 148
[9]
  Population Apoptotic (%): 50%
  Population Fragmented Nuclei (%): 25%
  Population Healthy Nuclei (%): 60%
  Population Hoechst High Intensity Objects (%): 4%
  Population Membrane Permeable-Phenotype (%): 2%
  Population Mitochondria Different-Phenotype (%): 3%
  Population Mitotic Cells (%): 50%
  Population Normal (%): 95%
  Population Pyknosed Nuclei (%): 14%
  Population Tubulin-Different-Phenotype (%): 38%
  Total Cell Count: 146
[10]
  Population Fragmented Nuclei (%): 36%
  Population Healthy Nuclei (%): 49%
  Population Hoechst High Intensity Objects (%): 2%
  Population Membrane Permeable-Phenotype (%): 3%
  Population Mitochondria Different-Phenotype (%): 6%
  Population Normal (%): 97%
  Population Pyknosed Nuclei (%): 13%
  Population Tubulin-Different-Phenotype (%): 53%
  Total Cell Count: 132
[11]
  Population Apoptotic (%): 64%
  Population Fragmented Nuclei (%): 22%
  Population Healthy Nuclei (%): 66%
  Population Hoechst High Intensity Objects (%): 2%
  Population Membrane Permeable-Phenotype (%): 1%
  Population Mitochondria Different-Phenotype (%): 6%
  Population Mitotic Cells (%): 35%
  Population Normal (%): 97%
  Population Pyknosed Nuclei (%): 10%
  Population Tubulin-Different-Phenotype (%): 38%
  Total Cell Count: 136
[12]
  Population Apoptotic (%): 62%
  Population Fragmented Nuclei (%): 34%
  Population Healthy Nuclei (%): 48%
  Population Hoechst High Intensity Objects (%): 6%
  Population Membrane Permeable-Phenotype (%): 7%
  Population Mitochondria Different-Phenotype (%): 7%
  Population Mitotic Cells (%): 37%
  Population Normal (%): 93%
  Population Pyknosed Nuclei (%): 17%
  Population Tubulin-Different-Phenotype (%): 57%
  Total Cell Count: 146

## CC(F)(F)CN1CCOc2c(nn(-c3ccccc3Cl)c2-c2ccc(Cl)cc2)C1=O
[1]
  Population Apoptotic (%): 42%
  Population Healthy Nuclei (%): 66%
  Population Hoechst High Intensity Objects (%): 0%
  Population Mitochondria Different-Phenotype (%): 4%
  Population Mitotic Cells (%): 57%
  Population Normal (%): 99%
  Population Pyknosed Nuclei (%): 15%
  Total Cell Count: 125
[2]
  Population Apoptotic (%): 31%
  Population Healthy Nuclei (%): 48%
  Population Mitochondria Different-Phenotype (%): 10%
  Population Mitotic Cells (%): 68%
  Population Normal (%): 93%
  Population Pyknosed Nuclei (%): 25%
  Population Tubulin-Different-Phenotype (%): 61%
  Total Cell Count: 122
[3]
  Population Apoptotic (%): 47%
  Population Healthy Nuclei (%): 66%
  Population Hoechst High Intensity Objects (%): 1%
  Population Mitochondria Different-Phenotype (%): 19%
  Population Mitotic Cells (%): 52%
  Population Normal (%): 98%
  Population Pyknosed Nuclei (%): 17%
  Population Tubulin-Different-Phenotype (%): 49%
  Total Cell Count: 109
[4]
  Population Apoptotic (%): 30%
  Population Healthy Nuclei (%): 53%
  Population Hoechst High Intensity Objects (%): 5%
  Population Mitochondria Different-Phenotype (%): 8%
  Population Mitotic Cells (%): 70%
  Population Normal (%): 94%
  Population Pyknosed Nuclei (%): 15%
  Population Tubulin-Different-Phenotype (%): 57%
  Total Cell Count: 134
[5]
  Population Apoptotic (%): 61%
  Population Healthy Nuclei (%): 65%
  Population Hoechst High Intensity Objects (%): 1%
  Population Mitochondria Different-Phenotype (%): 2%
  Population Mitotic Cells (%): 38%
  Population Normal (%): 98%
  Population Pyknosed Nuclei (%): 15%
  Total Cell Count: 119
[6]
  Population Apoptotic (%): 64%
  Population Healthy Nuclei (%): 52%
  Population Hoechst High Intensity Objects (%): 4%
  Population Mitochondria Different-Phenotype (%): 10%
  Population Mitotic Cells (%): 36%
  Population Normal (%): 95%
  Population Pyknosed Nuclei (%): 20%
  Population Tubulin-Different-Phenotype (%): 75%
  Total Cell Count: 129
[7]
  Population Apoptotic (%): 33%
  Population Healthy Nuclei (%): 65%
  Population Hoechst High Intensity Objects (%): 0%
  Population Mitochondria Different-Phenotype (%): 26%
  Population Mitotic Cells (%): 66%
  Population Normal (%): 99%
  Population Pyknosed Nuclei (%): 10%
  Population Tubulin-Different-Phenotype (%): 58%
  Total Cell Count: 111
[8]
  Population Apoptotic (%): 35%
  Population Healthy Nuclei (%): 54%
  Population Hoechst High Intensity Objects (%): 1%
  Population Mitochondria Different-Phenotype (%): 10%
  Population Mitotic Cells (%): 64%
  Population Normal (%): 98%
  Population Pyknosed Nuclei (%): 14%
  Population Tubulin-Different-Phenotype (%): 60%
  Total Cell Count: 121
[9]
  Population Apoptotic (%): 56%
  Population Healthy Nuclei (%): 63%
  Population Hoechst High Intensity Objects (%): 1%
  Population Mitochondria Different-Phenotype (%): 2%
  Population Mitotic Cells (%): 43%
  Population Normal (%): 98%
  Population Pyknosed Nuclei (%): 11%
  Population Tubulin-Different-Phenotype (%): 35%
  Total Cell Count: 136
[10]
  Population Apoptotic (%): 40%
  Population Healthy Nuclei (%): 53%
  Population Hoechst High Intensity Objects (%): 4%
  Population Mitochondria Different-Phenotype (%): 21%
  Population Mitotic Cells (%): 60%
  Population Normal (%): 95%
  Population Pyknosed Nuclei (%): 7%
  Population Tubulin-Different-Phenotype (%): 72%
  Total Cell Count: 135
[11]
  Population Apoptotic (%): 78%
  Population Healthy Nuclei (%): 56%
  Population Hoechst High Intensity Objects (%): 1%
  Population Mitochondria Different-Phenotype (%): 22%
  Population Mitotic Cells (%): 21%
  Population Normal (%): 98%
  Population Pyknosed Nuclei (%): 11%
  Total Cell Count: 120
[12]
  Population Apoptotic (%): 54%
  Population Healthy Nuclei (%): 54%
  Population Mitochondria Different-Phenotype (%): 7%
  Population Mitotic Cells (%): 45%
  Population Pyknosed Nuclei (%): 7%
  Population Tubulin-Different-Phenotype (%): 57%
  Total Cell Count: 141

Reference: ChEMBL document CHEMBL5058577, “EUbOPEN Chemogenomics Library 2 (Multiplex)” (2022)
